The test system of assay [1] is A549. The assay is described as follows: Cytotoxicity against human A549 cells after 72 hrs by SRB assay. Type of assay: functional, cell-based. As to conditions: A549, 72 h. In short, it runs like this: (§1)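 Cells seeded at 3–5 × 10³ per well in RPMI-1640 with 10% FBS containing a range of sample concentrations, exposed 72 h. Attached cells fixed in cold 50% trichloroacetic acid for 30 min, stained with 0.04% sulforhodamine B for 30 min, bound dye dissolved in 10 mM Tris base, absorbance read at 515 nm. Run in triplicate. KBvin is a vincristine-selected multidrug-resistant KB subline.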
On the technique in general: The SRB assay estimates cell density from bound dye.

In assay [2] the test system is KB. The experiment in a line: Cytotoxicity against human KB cells after 72 hrs by SRB assay. Type of assay: functional, cell-based. In short, it runs like this:
as §1

Assay [3] in a line: Cytotoxicity against human KBVIN cells after 72 hrs by SRB assay. Type of assay: functional, cell-based. Summed up: as §1
Assay [4] deals with DU-145. The assay is described as follows: Cytotoxicity against human DU145 cells after 72 hrs by SRB assay. In kind it is functional, cell-based. Conditions: DU-145, 72 h. In short, it runs like this: as §1
Assay [5] in a line: Ratio of etoposide IC50 to compound IC50 for human KBVIN cells. In kind it is functional.
The test system of assay [6] is DU-145. The assay is described as follows: Ratio of etoposide IC50 to compound IC50 for human DU145 cells. Type of assay: functional.
Assay [7] concerns KB. The assay is described as follows: Ratio of etoposide IC50 to compound IC50 for human KB cells. Type of assay: functional.
Assay [8] concerns A549. The experiment in a line: Ratio of etoposide IC50 to compound IC50 for human A549 cells. In kind it is functional.

pIC50: −log10 of the molar value.

In the case of `COc1cc([C@@H]2c3cc4c(cc3[C@@H](NC(=S)NC(=O)c3ccccc3)[C@H]3COC(=O)[C@H]23)OCO4)cc(OC)c1O`, the pIC50 (as a rule, the IC50 on a negative log10 scale, so that one unit is a factor of ten) is 4.92 in the assay with A549 [1], 5.05 with KB [2], 5.00 in assay [3] and 5.01 in the assay with DU-145 [4].

`COc1cc([C@@H]2c3cc4c(cc3[C@@H](NC(=S)NC(=O)c3ccc(Cl)cc3)[C@H]3COC(=O)[C@H]23)OCO4)cc(OC)c1O`: the pIC50 (in the assay with A549 [1]; in the assay with KB [2]; in assay [3]; with DU-145 [4]) was less than 4.70 throughout.

As for `COc1cc([C@@H]2c3cc4c(cc3[C@@H](NC(=S)NC(=O)c3ccc(Cl)cc3)[C@H]3COC(=O)[C@H]23)OCO4)cc(OC)c1OC`, the negative-log IC50 (pIC50) is 5.79 in the assay on A549 [1], 5.92 in the assay with KB [2], 5.70 in assay [3] and 5.94 in the assay with DU-145 [4].

For `COc1cc([C@@H]2c3cc4c(cc3[C@@H](NC(=S)NC(=O)c3ccc(C)cc3)[C@H]3COC(=O)[C@H]23)OCO4)cc(OC)c1OC`, the pIC50 in the assay with A549 [1] is 4.95; with KB [2], 4.98; in assay [3] it was 4.91; with DU-145 [4], 4.98.

Turning to `COc1cc([C@@H]2c3cc4c(cc3[C@@H](NC(=S)NC(=O)c3ccc([N+](=O)[O-])cc3)[C@H]3COC(=O)[C@H]23)OCO4)cc(OC)c1OC`, the negative logarithm of the IC50 (pIC50) is 5.69 in the assay with A549 [1], 5.88 in the assay with KB [2], 5.78 in assay [3] and 5.80 in the assay with DU-145 [4].

Take `COc1cc([C@@H]2c3cc4c(cc3[C@@H](NC(=S)NC(=O)c3cccc([N+](=O)[O-])c3)[C@H]3COC(=O)[C@H]23)OCO4)cc(OC)c1OC`: the negative logarithm of the IC50 (pIC50) was 4.99 in the assay with A549 [1], 5.03 in the assay on KB [2], 5.01 in assay [3] and 5.01 in the assay with DU-145 [4].

`COc1cc([C@@H]2c3cc4c(cc3[C@@H](NC(=S)NC(=O)c3cccnc3)[C@H]3COC(=O)[C@H]23)OCO4)cc(OC)c1OC`: the pIC50 in the assay on A549 [1] was 4.81; in the assay on KB [2], 4.85; in assay [3], 4.77; in the assay on DU-145 [4], 4.94.

Take `COc1cc([C@@H]2c3cc4c(cc3[C@@H](NC(=S)NC(=O)c3cnccc3Cl)[C@H]3COC(=O)[C@H]23)OCO4)cc(OC)c1OC`: the pIC50 (in the assay with A549 [1]; in the assay with KB [2]; in assay [3]; with DU-145 [4]) was less than 4.70 in each case.

On to `COc1cc([C@@H]2c3cc4c(cc3[C@@H](NC(=S)NC(=O)c3cccnc3Cl)[C@H]3COC(=O)[C@H]23)OCO4)cc(OC)c1OC`, for which the pIC50 (in the assay with A549 [1]; in the assay on KB [2]; in assay [3]; with DU-145 [4]) was less than 4.70 each time.

As to `COc1cc([C@@H]2c3cc4c(cc3[C@@H](NC(=S)NC(=O)c3cncc(Br)c3)[C@H]3COC(=O)[C@H]23)OCO4)cc(OC)c1OC`, the negative-log IC50 (pIC50) (in the assay on A549 [1]; in the assay on KB [2]; in assay [3]; in the assay with DU-145 [4]) was less than 4.70 in each case.

For `COc1cc([C@@H]2c3cc4c(cc3[C@@H](NC(=S)NC(=O)c3cccs3)[C@H]3COC(=O)[C@H]23)OCO4)cc(OC)c1OC`, the pIC50 with A549 [1] was 4.91; in the assay with KB [2] it was 4.94; in assay [3], 4.90; in the assay with DU-145 [4], 4.95.

In the case of `COc1cc([C@@H]2c3cc4c(cc3[C@@H](NC(=S)NC(=O)c3ccco3)[C@H]3COC(=O)[C@H]23)OCO4)cc(OC)c1OC`, the pIC50 (in the assay on A549 [1]; in the assay on KB [2]; in assay [3]; in the assay on DU-145 [4]) was less than 4.70 throughout.

For the molecule `COc1cc([C@@H]2c3cc4c(cc3[C@@H](NC(=S)NC(=O)c3ccc5ccccc5c3)[C@H]3COC(=O)[C@H]23)OCO4)cc(OC)c1OC`, the “Ratio IC50” value (in assay [5]; with DU-145 [6]; in the assay on KB [7]; in the assay on A549 [8]) was 20 each time. In addition, the negative logarithm of the IC50 (pIC50) in the assay on A549 [1] was 6.96; in the assay on KB [2], 6.92; in assay [3], 6.89; in the assay with DU-145 [4], 7.00.

With `COc1cc([C@@H]2c3cc4c(cc3[C@@H](NC(=S)NC(=O)c3ccco3)[C@H]3COC(=O)[C@H]23)OCO4)cc(OC)c1O`, the negative-log IC50 (pIC50) in the assay on A549 [1] is 4.86; with KB [2], 5.06; in assay [3] it was 5.02; with DU-145 [4] it was 5.07.

With `COc1cc([C@@H]2c3cc4c(cc3[C@@H](NC(=S)NC(=O)c3cccs3)[C@H]3COC(=O)[C@H]23)OCO4)cc(OC)c1O`, the negative logarithm of the IC50 (pIC50) in the assay on A549 [1] is 5.01; in the assay on KB [2], 5.08; in assay [3], 5.03; in the assay with DU-145 [4] it was 5.13.

As to `COc1cc([C@@H]2c3cc4c(cc3[C@@H](NC(=S)NC(=O)c3ccc5ccccc5c3)[C@H]3COC(=O)[C@H]23)OCO4)cc(OC)c1O`, the pIC50 is 4.93 in the assay on A549 [1], 5.14 with KB [2], 4.99 in assay [3] and 5.18 in the assay with DU-145 [4].

For `COc1cc([C@@H]2c3cc4c(cc3[C@@H](NC(=S)NC(C)=O)[C@H]3COC(=O)[C@H]23)OCO4)cc(OC)c1OC`, the negative logarithm of the IC50 (pIC50) in the assay with A549 [1] was 4.88; with KB [2] it was 4.87; in assay [3], 4.87; in the assay on DU-145 [4], 4.91.

Consider `COc1cc([C@@H]2c3cc4c(cc3[C@@H](NC(=S)NC(=O)C3CCCCC3)[C@H]3COC(=O)[C@H]23)OCO4)cc(OC)c1OC`, for which the “Ratio IC50” value (in assay [5]; in the assay on DU-145 [6]; in the assay with KB [7]; with A549 [8]) was 20 in each case. Moreover, the pIC50 in the assay on A549 [1] was 6.72; in the assay on KB [2], 6.49; in assay [3] it was 7.01; in the assay with DU-145 [4] it was 6.77.

`COc1cc([C@@H]2c3cc4c(cc3[C@@H](NC(=S)NC(=O)c3ccccc3)[C@H]3COC(=O)[C@H]23)OCO4)cc(OC)c1OC`: the “Ratio IC50” value (in assay [5]; with DU-145 [6]; with KB [7]; with A549 [8]) was 20 throughout. The pIC50 was 5.95 in the assay on A549 [1], 6.05 with KB [2], 6.09 in assay [3] and 6.01 in the assay on DU-145 [4].

Take `COc1cc([C@@H]2c3cc4c(cc3[C@@H](NC(=S)NC(=O)c3ccc(F)cc3)[C@H]3COC(=O)[C@H]23)OCO4)cc(OC)c1OC`: the pIC50 in the assay on A549 [1] is 5.86; with KB [2] it was 5.84; in assay [3] it was 5.86; in the assay on DU-145 [4], 5.94.

`COc1cc([C@@H]2c3cc4c(cc3[C@@H](O[C@@H]3O[C@@H]5CO[C@@H](C)O[C@H]5[C@H](O)[C@H]3O)[C@H]3COC(=O)[C@H]23)OCO4)cc(OC)c1O` [ETOPOSIDE]: the negative logarithm of the IC50 (pIC50) in the assay on A549 [1] was 5.59; in the assay on KB [2], 5.41; in assay [3], less than 4.70; with DU-145 [4], 5.69.

The record behind these values is ChEMBL document CHEMBL2346532, “Design, synthesis and potent cytotoxic activity of novel podophyllotoxin derivatives” (Bioorg Med Chem, 2013).
